Measured values as given in PMC10012268 (ACS Infectious Diseases, 2023).
Values joined by “and” are separate entries in the source; they are usually repeats but may differ in a detail not shown here. Identical values can stand only once.

How the values were obtained:
[1] = test system: Pf Dd2 expressing ScDHODH; experiment: ScDHODH asexual-stage assay; type: cell-based; settings: Plasmodium falciparum, DD2, 72 h, read-out: Dd2 ScDHODH EC50
Procedure, shortened: (§1)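 Parasites were sorbitol-synchronised one cycle before setup. Ring stages at 0.5% parasitemia and 2% hematocrit were plated onto twofold compound dilutions and incubated at 37 °C for 72 h. Cells were fixed in 0.25% glutaraldehyde (RT, 30 min), stained with 2.5× SYBR Green (37 °C, 30 min) and counted by flow cytometry. EC50 is the average of three independent experiments.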

[2] = test system: Pf SB1-A6 strain with a CNV (∼2-fold) and a C276F mutation in DHODH; experiment: SB1-A6 asexual-stage assay; type: cell-based; settings: Plasmodium falciparum, 72 h, read-out: SB1-A6 EC50
Procedure, shortened: as §1

[3] = test system: Pf Dd2 parental line; experiment: 3H-hypoxanthine 72 h assay, Dd2 parental line; type: cell-based; settings: Plasmodium falciparum, DD2, read-out: Pf Dd2 EC50, Dd2 parental line, 3H-hypoxanthine 72 h; average of two experiments
[4] = test system: P. falciparum 3D7 parasites; experiment: P. falciparum 3D7 asexual-stage parasite LDH viability assay; type: cell-based, Plasmodium falciparum; settings: for EC50: Plasmodium falciparum, 3D7, 72 h, read-out: Control compound activity against 3D7 parasites, EC50, 3D7, LDH assay, 72 h, value (SD)
[5] = test system: P. berghei ANKA parasites expressing GFP; experiment: Peter's 4 day P. berghei mouse model; type: in vivo; settings: for % parasitemia: average for four mice on day 4; for % reduction in parasitemia: versus the vehicle control, four mice, day 4
Procedure, shortened: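 Swiss mice (four per group) were infected IV with 1 × 10^7 P. berghei ANKA GFPcon-infected erythrocytes from donor mice. Dosing was oral once daily for 4 days, starting 2 h post-infection: test compound at 20 mg/kg in 20% DMSO/60% propylene glycol/20% water, or chloroquine at 10 mg/kg in water. Day-4 parasitemia was measured as GFP+ cells per 100,000 events and by Giemsa smears, with reduction calculated against vehicle.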

[6] = test system: RF12; experiment: 3H-hypoxanthine 72 h assay, RF12; type: cell-based; settings: Plasmodium falciparum, read-out: Pf multidrug-resistant strain EC50 RF12
[7] = Liver microsome stability, mouse; type: in vitro ADME; settings: pooled mouse liver microsomes
Procedure, shortened: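 Test compound (1 μM, phosphate buffer) was incubated with pooled mouse liver microsomes (0.5 mg/mL) at 37 °C, with and without an NADPH regeneration system, sampling at 0, 5, 20, 30, 45 and 60 min. Run in duplicate.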

[8] = test system: NF54; experiment: 3H-hypoxanthine 72 h assay, NF54; type: cell-based; settings: Plasmodium falciparum, NF54, read-out: Pf multidrug-resistant strain EC50 NF54
[9] = Hepatocyte stability, rat; type: in vitro ADME; settings: pooled rat hepatocytes
Procedure, shortened: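 Test compound (1 μM) in Krebs–Henseleit buffer was incubated with pooled rat hepatocytes (1 × 10^6 cells/mL) at 37 °C, 5% CO2, with samples from 0 to 90 min. Reactions were quenched with ice-cold acetonitrile and centrifuged, and supernatants were analysed by LC–MS/MS. Half-life and CLint were derived from parent remaining. Run in duplicate.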

[10] = test system: 7G8; experiment: 3H-hypoxanthine 72 h assay, 7G8; type: cell-based; settings: Plasmodium falciparum, 7G8, read-out: Pf multidrug-resistant strain EC50 7G8
[11] = test system: P. falciparum NF54 female gametes; experiment: Dual gamete formation assay; type: cell-based; settings: Plasmodium falciparum, NF54, read-out: female gamete EC50
Procedure, shortened: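 Stage V NF54 gametocyte cultures with >0.2% exflagellation were diluted to 12.5 million cells/mL in gametocyte medium containing 10% human serum and no Albumax. They were dispensed warm (625,000 cells/well) onto the test compound. After ookinete medium was added, plates went to 4 °C for 4 min and then 28 °C for 5 min, followed by 24 h at 28 °C in the dark. Female gametes (Pfs25) were scored from one fluorescence image per well.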

[12] = test system: HepG2; experiment: HepG2 host cell viability in the liver stage panel; type: cell-based; settings: Homo sapiens, HepG2, 48 h, read-out: HepG2 EC50 (liver stage)
[13] = test system: P. berghei EEFs; experiment: Exoerythrocytic stage assay; type: cell-based; settings: Plasmodium berghei, 48 h, read-out: Pb liver stage EEFs EC50 (SD)
[14] = test system: K1; experiment: 3H-hypoxanthine 72 h assay, K1; type: cell-based; settings: Plasmodium falciparum, K1, read-out: Pf multidrug-resistant strain EC50 K1
[15] = test system: drug-resistant P. falciparum strains; experiment: Profiling against a selection of multidrug-resistant parasites; type: cell-based, Plasmodium falciparum
Procedure, shortened: (§2)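 Asexual blood-stage parasites in hypoxanthine-free RPMI 1640 with HEPES, NaHCO3, neomycin (100 μg/mL) and Albumax II (5 g/L). Infected blood (0.3% parasitemia, 2.5% hematocrit) was exposed to a 10-point serial dilution at 37 °C under 93% N2/4% CO2/3% O2. After 48 h, [3H]-hypoxanthine (0.5 μCi/well) was added for 24 h more. Scintillation cpm were normalised to untreated controls, and logit regression gave values as means of two experiments.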

[16] = Plasma bioanalysis in the P. berghei mouse model; type: in vivo; settings: 20 mg/kg oral
Procedure, shortened: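 Blood was sampled from P. berghei-infected mice at 2, 6 and 22 h after the first oral 20 mg/kg dose. Plasma compound concentrations were quantified by LCMS.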

[17] = test system: Pf Dd2 strain with an I22L mutation in the Qi site cyt b; experiment: 3H-hypoxanthine 72 h assay, Dd2 cyt b; type: cell-based, Plasmodium falciparum
Procedure, shortened: as §2

[18] = LogD at pH 7.4; type: physicochemical; settings: 1-octanol/phosphate-buffered saline (1:1, v/v)
[19] = test system: mitochondrial electron transport chain of P. falciparum 3D7 asexual parasites; experiment: ETC biosensor / oxygen consumption rate; type: cell-based, Plasmodium falciparum; settings: for effect on malate-dependent oxygen consumption rate (OCR): compounds at 5 μM, malate as the energy source
Procedure, shortened: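 Magnet-purified trophozoite-infected RBCs were saponin-released (0.05%, 37 °C, 3 min) and washed. Parasites were suspended in MAS buffer with 25 mM malate and 0.002% digitonin and seeded at 5 × 10^6 per Cell-Tak-coated well (800g, 10 min). Seahorse XFe96 OCR was read at baseline, after test compound (5 μM final), after TMPD (0.2 mM) with ascorbate (2 mM), then after NaN3 (10 mM). Each cycle was 20 s mix, 1 min wait, 2.5 min measure.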

[20] = Kinetic aqueous solubility; type: physicochemical; settings: kinetic in PBS
Procedure, shortened: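 Miniaturised shake flask: test compound (200 μM) in PBS pH 7.4 was shaken at 600 rpm, 25 °C for 2 h, filtered, and the filtrate half-diluted in acetonitrile. Run in duplicate.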

[21] = 3D7 parasite EC50 compared to 17

With `O=C1C(O)=C([C@H]2CC[C@H](c3ccc(Cl)cc3)CC2)C(=O)c2ccccc21` [ATQ, atovaquone, reference compound] the EC50 [1] was > 10 µM, the EC50 [2] was > 10 µM and the EC50 [3] was 0.001 µM.

With `CCN(CC)CCCC(C)Nc1ccnc2cc(Cl)ccc12` (stereo not drawn) [CQ, chloroquine, reference compound] the EC50 [4] was 0.035 µM, the “% parasitemia” value ([5]; 10 mg/kg) was 0.02% and the “% reduction in parasitemia” value ([5]; 10 mg/kg) was 99.8%.

Work on `CCn1cc(-c2nc(C)no2)c(=O)c2cc(F)c(N3CCC(C)CC3)cc21` [Compound 17, 1-Ethyl-6-fluoro-3-(3-methyl-1,2,4-oxadiazol-5-yl)-7-(4-methyl-1-piperidyl)quinolin-4-one] yielded an EC50 [6] of 0.006 µM, a microsomal CLint at 1 μM [7] of 16.2 µL/min/mg and an EC50 [8] of 0.012 µM. For the same compound, the EC50 [1] was 1.7 µM, the hepatocyte CLint at 1 μM [9] was 53.8 µL/min/1e6 cells and the EC50 [10] was 0.009 µM. The EC50 [11] was > 25 µM, the EC50 [12] was > 50 µM and the EC50 [13] was < 0.001 µM. For the same compound, the EC50 [2] was 1.8 µM, the EC50 [14] was 0.009 µM and the “potency against each drug-resistant strain compared to the Dd2 and NF54 wild-type parasites” value [15] was “equipotent”. The EC50 [3] was 0.01 µM, the absorption [16] was “moderate absorption” and the “time for which total plasma concentration exceeds the in vitro EC99” value ([16]; after dose 1) was “approximately 12 h”. For the same compound, the “difference in sensitivity between the ELQ-300 resistant Dd2 strain and the Dd2 parental strain” value (from here on “difference”) [17] was “no difference in sensitivity”, the logD at 2 h [18] was 2.6 and the “in vitro EC99” value [4] was 0.030 µM. The “OCR upon addition of TMPD” value ([19]; after compound (5 μM), TMPD (cytochrome c electron donor) added) was “rescued”, the “effect on malate-dependent oxygen consumption rate (OCR)” value (shortened to “effect”) [19] was “significantly reduce the OCR” and the “% parasitemia” value ([5]; 20 mg/kg p.o. q.d. days 0-3) was 8.1%. For the same compound, the “% reduction in parasitemia” value ([5]; 20 mg/kg p.o. q.d. days 0-3) was 56% and 56.2%.

In the case of `CCn1cc(C(N)=O)c(=O)c2cc(F)c(N3CCC(C)CC3)cc21` [Compound 22, 1-Ethyl-6-fluoro-7-(4-methyl-1-piperidyl)-4-oxo-quinoline-3-carboxamide], the EC50 [12] is reported as > 50 µM, the EC50 [13] is reported as 0.024 µM and the “difference” value [17] is reported as “no difference in sensitivity”. The “fold less active/potent than 17” value [4, 21] was “approximately 20 fold”.

With `CCNC(=O)c1cn(CC)c2cc(N3CCC(C)CC3)c(F)cc2c1=O` [Compound 23, N,1-Diethyl-6-fluoro-7-(4-methyl-1-piperidyl)-4-oxo-quinoline-3-carboxamide] the “fold less active/potent than 17” value [4, 21] was “approximately 20 fold”.

For `CCn1cc(-c2nc(C)no2)c(=O)c2cc(F)c(N3CCN(C(C)=O)CC3)cc21` [Compound 33, 7-(4-Acetylpiperazin-1-yl)-1-ethyl-6-fluoro-3-(3-methyl-1,2,4-oxadiazol-5-yl)quinolin-4-one], the “effect” value [19] was “does not affect the OCR”.

In the case of `CCn1cc(-c2nc(C)no2)c(=O)c2cc(F)c(N3CCCC(C)C3)cc21` (stereo not drawn) [Compound 34, 1-Ethyl-6-fluoro-3-(3-methyl-1,2,4-oxadiazol-5-yl)-7-(3-methyl-1-piperidyl)quinolin-4-one], the “fold less active/potent than 17” value [4, 21] is reported as 5 fold.

With `CCCC1CCN(c2cc3c(cc2F)c(=O)c(-c2nc(C)no2)cn3CC)CC1` [Compound 38, 1-Ethyl-6-fluoro-3-(3-methyl-1,2,4-oxadiazol-5-yl)-7-(4-propyl-1-piperidyl)quinolin-4-one] the “fold more potent than 17” value [4, 21] was 2 fold.

In the case of `CCn1cc(-c2nc(C)no2)c(=O)c2cc(F)c(N3CCC(C(C)C)CC3)cc21` [Compound 39, 1-Ethyl-6-fluoro-7-(4-isopropyl-1-piperidyl)-3-(3-methyl-1,2,4-oxadiazol-5-yl)quinolin-4-one], the “fold less active/potent than 17” value [4, 21] is reported as 2 fold.

In the case of `CCn1cc(-c2nc(C)no2)c(=O)c2cc(F)c(N3CCC(c4ccccc4)CC3)cc21` [Compound 40, 1-Ethyl-6-fluoro-3-(3-methyl-1,2,4-oxadiazol-5-yl)-7-(4-phenyl-1-piperidyl)quinolin-4-one], the “fold less active/potent than 17” value [4, 21] is reported as 2 fold.

With `CCn1cc(-c2nc(C)no2)c(=O)c2cc(F)c(N3CCC(CN4CCOCC4)CC3)cc21` [Compound 42, 1-Ethyl-6-fluoro-3-(3-methyl-1,2,4-oxadiazol-5-yl)-7-[4-(morpholinomethyl)-1-piperidyl]quinolin-4-one] the “fold less active than the benzyl analog 41” value ([4]; 3D7 parasite EC50 compared to 41) was 30 fold.

In the case of `CCOC(=O)c1cn(CC)c2cc(N3CCC(Cc4ccccc4)CC3)c(F)cc2c1=O` [Compound 43, Ethyl 7-(4-Benzyl-1-piperidyl)-1-ethyl-6-fluoro-4-oxo-quinoline-3-carboxylate], the EC50 [6] is reported as 0.005 µM, the EC50 [8] is reported as 0.017 µM and the hepatocyte CLint at 1 μM [9] is reported as > 92.4 µL/min/1e6 cells. The EC50 [10] was 0.012 µM, the EC50 [14] was 0.014 µM and the “potency against each drug-resistant strain compared to the Dd2 and NF54 wild-type parasites” value [15] was “equipotent”. The EC50 [3] was 0.015 µM, the “difference” value [17] was “no difference in sensitivity” and the logD at 2 h [18] was 4.6. The “aqueous solubility pH 7.4” value [20] was 10.4 μM.

Compound `O=C(NCCN1CCCC1)c1cc(-c2ccc(CN3CCOCC3)cc2)nc2ccc(F)cc12` [DDD107498] has an EC50 [3] of 0.0004 µM.

With `Cc1cc(Nc2ccc(S(F)(F)(F)(F)F)cc2)n2nc(C(C)(F)F)nc2n1` [DSM265, reference compound] the EC50 [1] was > 10 µM, the EC50 [2] was > 10 µM and the EC50 [3] was 0.024 µM. For the same compound, the “effect” value [19] was “had no effect”.

Compound `CC1(C)c2nc(-c3ccc(F)cc3)c(Nc3ccc(F)cc3)n2CCN1C(=O)CN` [KAF156] has an EC50 [3] of 0.008 µM.

With `CS(=O)(=O)c1ccc(-c2cnc(N)c(-c3ccc(C(F)(F)F)nc3)c2)cc1` [MMV048] the EC50 [3] was 0.016 µM.

Compound `C[C@H]1[C@H](OC(=O)CCC(=O)O)O[C@@H]2O[C@@]3(C)CC[C@H]4[C@H](C)CC[C@@H]1[C@@]24OO3` [artesunate, reference compound] has an EC50 [4] of 0.008 µM.
